MrgX1 agonist = agonists of human MrgX1 receptor. Q96LB2. MrgX1-HEK293 cells, Fluo-4 calcium fluorescence, agonist mode; stronger effect = higher value. B-score at 10 µM. actives 0.44% (n = 310,000). AID 588627;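 active = calcium response B-score plate-corrected fluorescence ratio at least 3 library SD, with starting fluorescence B-score inside 5 SD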
Target sequence (Q96LB2 whole entry, looked up): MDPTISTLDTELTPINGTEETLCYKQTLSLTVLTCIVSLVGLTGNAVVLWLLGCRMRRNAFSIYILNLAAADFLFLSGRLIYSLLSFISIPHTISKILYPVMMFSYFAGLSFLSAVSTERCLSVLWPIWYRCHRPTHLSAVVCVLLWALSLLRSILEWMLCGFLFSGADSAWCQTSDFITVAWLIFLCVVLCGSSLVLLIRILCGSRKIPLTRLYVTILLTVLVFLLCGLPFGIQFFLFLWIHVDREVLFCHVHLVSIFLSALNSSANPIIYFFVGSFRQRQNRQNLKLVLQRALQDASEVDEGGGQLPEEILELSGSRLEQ
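Assay system: MrgX1-expressing HEK293 cells / Amount: fifteen thousand cells per well / Doses: test compound in the initial addition of three / Timing: cells plated overnight, dye loaded 0.5 h 37 °C, 0.5 h room temperature / Technique: kinetic calcium dye fluorescence, Fluo-4 NW / Control set: positive and negative controls per plate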
RGS4 inh = inhibitors of human RGS4; P49798; HEK293 M3R/RGS4 inducible, Fluo-4 calcium flux; stronger effect = higher value; triggered by carbachol at its EC20; B-score at 10 µM; actives 0.45% (n = 310,000); AID 463165;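 active = B-score, a plate-corrected calcium signal, over three deviations above library mean, with baseline fluorescence within five deviations of library mean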;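 note: RGS4 expression induced by doxycycline in cells with stable M3 receptor; B-score is computed from the integrated fluorescence ratio over baseline after carbachol; higher B-score means a larger calcium signal and so more RGS4 inhibition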
Target sequence (P49798 whole entry, looked up): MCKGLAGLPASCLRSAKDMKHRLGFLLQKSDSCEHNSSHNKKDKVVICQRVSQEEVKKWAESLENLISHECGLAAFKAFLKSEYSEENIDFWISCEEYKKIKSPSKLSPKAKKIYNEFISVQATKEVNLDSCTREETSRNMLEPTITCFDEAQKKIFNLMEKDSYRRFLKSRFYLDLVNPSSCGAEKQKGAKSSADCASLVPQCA
MrgX1 antag = blocks BAM8-22 activation of human MrgX1 receptor; Q96LB2; MRGX1-HEK293 calcium flux, Fluo-4, BAM8-22 antagonism; stronger effect = lower value; B-score at 10 µM; actives 1.3% (n = 310,000);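 active = calcium-response B-score plate-corrected more than 3 library SD below zero, starting fluorescence within 5 deviations, no agonist response on first addition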;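 note: peak minus trough fluorescence over baseline after final BAM8-22 challenge near maximal dose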
RGS4 act = RGS4 potentiation or activation. actives 0.92% (n = 310,000). HEK293 M3R/inducible RGS4, carbachol calcium flux Fluo4; stronger effect = lower value. B-score at 10 µM;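 active = B-score of the integrated calcium signal more than 4 SD below the library mean, with starting fluorescence not abnormally high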;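 note: negative B-score means reduced calcium response which marks RGS4 activation or potentiation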
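Material: Inducible-RGS4 HEK293 cells carrying M3 receptor; also added: carbachol at ECmax as muscarinic agonist stimulus; incubation: compound preincubation 20 min at room temperature before agonist; signal: Fluo4-AM (2 µM) calcium-flux fluorescence, kinetic read; measure: integrated calcium ratio converted to B score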
MrgX1 allo act = allosterically activates human MrgX1 receptor signaling. actives 0.63% (n = 310,000). Q96LB2. MrgX1-HEK293, Fluo-4 calcium flux, FDSS; stronger effect = higher value. AID 588675. B-score at 10 µM;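 active = plate-corrected calcium response at least 3 library SD above typical, normal starting fluorescence, not activating the receptor alone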;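 note: compound read alongside a low EC10 to EC30 dose of BAM8-22 agonist; peak minus trough fluorescence over baseline measured at the second addition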
RGS4 block valid = RGS4 inhibitor validation; shares compounds with RGS4 inh; HEK293 M3R/RGS4, carbachol calcium Fluo-4 fluorescence; carbachol added at its EC20; 0 = buffer wells, 100 = carbachol control; actives 65% (n = 1,700); calcium response, % at 10 µM;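 active = duplicate-averaged calcium response above the buffer-only control mean plus 5 SD of those controls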;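 note: integrated fluorescence ratio F max minus min over baseline F0; higher response in RGS4-induced cells means RGS4 inhibition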
RGS4 uninduced = checks RGS4 inhibitor effects in non-induced HEK293 M3R cells. carbachol calcium Fluo-4; submaximal (EC20) carbachol stimulus; buffer wells 0%, carbachol control wells 100%. actives 20% (n = 1,900). AID 493000. activity (percent), % at 10 µM. shares compounds with RGS4 inh; call rule not given here;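 note: RGS4 induction absent so cells express M3R without RGS4; higher means more calcium signal and flags a non-specific hit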
RGS4 inh ctr2 = second counter-screen for RGS4 inhibitors: non-induced cells without carbachol. AID 493001. HEK293 M3R/RGS4 non-induced, Fluo-4 calcium, no carbachol; normalised: buffer wells 0%, carbachol wells 100%. actives 22% (n = 1,900). calcium response (agonist-mode artifact), % at 10 µM. shares compounds with RGS4 inh;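 active = duplicate-averaged calcium rise in uninduced cells above buffer wells' mean plus 5 SD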
A number is an active result; . = inactive; / = not tested or not shown. A selection: hits, their analogues and other compounds. The true share with any hit is near 3.5%.

SMILES	MrgX1 agonist	RGS4 inh	MrgX1 antag	RGS4 act	MrgX1 allo act	RGS4 block valid	RGS4 uninduced	RGS4 inh ctr2
O=C(OCc1nc2scc(-c3ccccc3)c2c(=O)[nH]1)c1cc(Cl)ccc1[N+](=O)[O-]	.	6.2	.	.	.	24%	.	.
O=c1[nH]c(NNC(=S)NC2CCCCC2)nc2c1C1(CCCC1)Cc1ccccc1-2	.	12	.	.	.	7.5%	.	.
NS(=O)(=O)c1ccc(NC(=O)Nc2ccc(C(F)(F)F)cc2)cc1	.	.	.	.	.	/	/	/
Cc1ccc(-n2nc3c(=O)n(CC(=O)NCCc4cccs4)nc(C)c3c2C)cc1	.	.	.	.	.	.	.	.
CCN(CC(=O)Nc1cc(Cl)ccc1C)C(=O)c1ccc(=O)n(Cc2ccccc2)n1	.	.	.	.	.	/	/	/
CCOC(=O)C1CCN(C(c2cc3ccc(C)c(C)c3[nH]c2=O)c2nnnn2C2CCCCC2)CC1 (stereo unspecified)	.	.	.	.	.	.	.	19%
O=C1/C(=C/c2ccncc2)CCC/C1=C\c1ccncc1	/	23.6	/	.	/	107.0%	.	.
O=[N+]([O-])/C=C\c1ccc(N2CCCC2)c(F)c1	/	35.7	/	.	/	33.5%	.	75.0%
Cc1ccsc1/C=N/NC(=S)NCCc1ccccc1	.	8.6	.	.	.	18%	.	.
Cc1noc(NS(=O)(=O)c2ccc(N/C=C\C(=O)c3cccc4ccccc34)cc2)c1C	.	5.92	.	.	.	.	.	.
Cc1c(N=NC2=C(O)CC(C)(C)CC2=O)cc2c(c1[N+](=O)[O-])C(C)(C)CC2(C)C	.	7.4	.	.	.	28%	.	.
Nc1nc2ccc(S(=O)(=O)c3ccc4nc(N)sc4c3)cc2s1	.	6.3	.	.	.	.	.	.
Cc1cccc(NC(=O)CC(=O)Nc2cccc(C)c2)c1	.	.	.	.	.	/	/	/
Cc1nc(SCC(=O)Nc2ccc(Cl)cc2[N+](=O)[O-])nc(C)c1C	.	.	.	.	.	/	/	/
COc1cccc(NC(=O)CN(C)C(=O)c2cc(-c3ccccc3)nc3ccccc23)c1	.	.	.	.	.	/	/	/
CCc1cccc(NC(=O)CN(C)S(=O)(=O)c2cccc3cccnc23)c1	.	.	.	.	.	/	/	/
CC(C)=C1C(=O)NN(c2ccc(F)c(Cl)c2)C1=O	.	.	.	.	.	/	/	/
COCCCNC(=O)CC1Oc2ccccc2NC1=O (stereo unspecified)	.	.	.	.	.	/	/	/
Cc1nc2ccn(Cc3ccccc3)c(=O)c2cc1C(=O)N1CCN(c2ccccc2)CC1	.	.	.	.	.	/	/	/
Cc1ccc(-c2cc(-c3ccc(C)o3)nc(N)c2C#N)cc1	.	7	.	.	.	.	.	.
Cc1cccc(/C(N)=N/OC(=O)COc2ccc(Cl)cc2)c1	.	.	.	.	.	/	/	/
O=S(=O)(c1cccc(-c2n[nH]c(=S)o2)c1)N1CCOCC1	.	.	.	.	.	/	/	/
C(=N\Nc1nc(-c2ccccc2)cs1)/c1cccnc1	.	.	.	.	.	.	.	.
CC1=CC(C)(C)[N+](C)(C)c2ccc(C)cc21	.	.	.	.	.	/	/	/
CC(C)(C)OC1NS(=O)(=O)OCC1NCOC(Cl)(Cl)Cl (stereo unspecified)	.	19.2	.	.	.	26.0%	39.5%	22.5%
SMILES	MrgX1 agonist	RGS4 inh	MrgX1 antag	RGS4 act	MrgX1 allo act	RGS4 block valid	RGS4 uninduced	RGS4 inh ctr2
OCC[C@H]1C[C@@H](O)[C@H](O)[C@@]2(CCCCO2)O1	.	.	.	.	.	/	/	/
CCn1nc(NS(=O)(=O)c2ccc([N+](=O)[O-])cc2)c2cc3cccc(C)c3nc21	.	17	.	.	.	22%	37%	.
COC(=O)c1ccc(COc2ccccc2/C=C(\C#N)C(=O)Nc2c(C)cc(C)cc2C)cc1	.	.	.	.	.	.	.	.
CC1(C)CC(=O)c2c(O)cc(OCC(=O)NCCc3ccc(S(N)(=O)=O)cc3)cc2O1	.	.	.	.	.	/	/	/
OCC1CCCN(Cc2cn(Cc3ccccc3)nc2-c2cc3ccccc3o2)C1 (stereo unspecified)	.	.	.	.	.	/	/	/
Oc1ccc(C23CC4CC(CC(C4)C2)C3)cc1O	.	22	.	.	.	16%	52%	15%
Cc1ccsc1C=C1C(=O)c2ccccc2C1=O	.	.	.	.	.	/	/	/
CS(=O)(=O)c1ccc(NC(=O)CCN2C(=O)C3CCCCC3C2=O)cc1 (stereo unspecified)	.	.	.	.	.	/	/	/
COC(=O)Nc1nn(-c2ccc(OC)cc2)c(=O)c(C#N)c1C	.	.	.	.	.	/	/	/
O=C(Cc1ccc(Cl)cc1)NCCCNC(=O)c1cccnc1	.	.	.	.	.	/	/	/
COc1ccc(Nc2nnc(-c3ccccc3)c3ccccc23)cc1C(=O)N1CCCCC1	.	5	.	.	.	148%	88%	.
CC(=O)OCCCNc1cc(Sc2nc3ccccc3s2)c2nonc2c1[N+](=O)[O-]	.	4.7	.	.	.	.	.	113%
O=C(Oc1ccc(Cl)c2cccnc12)c1cccc([N+](=O)[O-])c1	.	4.7	.	.	.	25%	.	.
OCc1ccc(-c2nn(Cc3ccccc3)c3ccccc23)o1	.	5.1	.	.	.	6.0%	.	.
Cc1cc(-c2cc(-c3ccc(Cl)cc3)nc(N)c2C#N)co1	.	9.8	.	.	.	5.0%	.	.
Cc1ccc(C)c(/C=C/C(=O)c2ccccc(=O)c2O)c1	.	7.5	.	.	.	14%	.	40%
Cc1ccc(-c2ccc(C(=O)NCc3ccccc3)o2)c2ccccc12	.	7	.	.	.	.	.	.
CCN1CCN(CCCNC(=O)CNC(=O)c2nn(-c3ccc(OC)cc3OC)c(=O)c3ccccc23)CC1	.	.	.	.	.	/	/	/
COCC(=O)Nc1ncc(S(=O)(=O)c2ccc([N+](=O)[O-])cc2)s1	.	.	.	.	.	/	/	/
COc1cccc(C(=O)Nc2ccc(N3CCN(C(=O)c4cccs4)CC3)cc2)c1	.	.	.	.	.	/	/	/
CCOC(=O)CSC1=NC(=O)/C(=C/c2ccc(OC)cc2)S1	.	4.8	.	.	.	34%	.	85%
CCOc1ccc(NC(=O)CN(C)C(=O)c2cc(S(=O)(=O)N(C)C)ccc2N2CCCC2)cc1OCC	.	.	.	.	.	/	/	/
CCOCCCNC(=O)CN1C(=O)COc2ccc(S(=O)(=O)N3CCC(C)CC3)cc21	.	.	.	.	.	.	.	.
